From the RNAGym collection of RNA variant scans (doi:10.1126/science.aae0568)
Fewer inactive variants are shown than the library holds.

B1: tRNA (parent)
chain: GUUCCGUUGGCGUAAUGGUAACGCGUCUCCCUCCUAAGGAGAAGACUGCGGGUUCGAGUCCCGUACGGAACG

Variants of: B1
Assay: yeast fitness relative to wild type (ratio to wild type); higher = fitter; tRNA-Arg(CCU), competitive growth, 37 C, YPD
Method in brief: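 For this measurement, the tRNA-Arg(CCU) gene was varied by chemical synthesis at a 3% per-site mutation rate across 69 sites, and each variant was placed at the native genomic locus in Saccharomyces cerevisiae. The pooled strains went through a 24-hour competition in YPD at 37°C in six parallel replicates, with amplicons from start and end populations read by 100-nucleotide paired-end sequencing. Darwinian fitness relative to wild type followed from the change in each genotype's frequency. Genotypes needed ≥ 100 starting reads, and estimates < 0.5 were set to 0.5.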

Variant | yeast fitness
A36G G39A U47A G68C | ≤ 0.5
A37C A43C A65U | 0.537
A36U A43G C46A G48C A70C | ≤ 0.5
A36G C55G A65G | ≤ 0.5
A36G C60U A70U | ≤ 0.5
A36G G63A A69U | 0.688
A37C C55U G63A G67C | 0.617
A36U A40C C62U A65C | ≤ 0.5
A37C A65C | 0.797
A36G A43G C62A | 0.553
A36U G52A G63C | 0.558
A36C G50A C55A | 0.766
A36C U47A G48C U54G C60G | ≤ 0.5
A36C C46A C49U | 0.562
A36G U59C A69U | 0.783
A36U C49G | 0.607
A36U C49U | 0.585
A36G C49G G63A A69C A70C | ≤ 0.5
A36C A69C | 0.644
A36C A40U A70U | ≤ 0.5
A37C C62U C66G | ≤ 0.5
A36G G44A C46U | 0.992
A36U A40U G44C C60U | ≤ 0.5
A36G C61U A70U | 0.755

Variant | yeast fitness
A36C C61A | 0.523
A36U G51C U53C | ≤ 0.5
A37C A45U G51C | ≤ 0.5
A36U C49G U54A A57C G68A | ≤ 0.5
A36C A45C U54A A57U A65U | ≤ 0.5
A36C U47A G48C U54G | 0.544
A36G C46G C49U | 0.763
A36G C49U C61U | 0.654
A36U G56A C66U | ≤ 0.5
A36C U47A G48C C62G | ≤ 0.5
A36G C49U G58C | 0.655
A36U G56C A69U | 0.669
A36G G56A | 1.01
A36G G56C | 0.686
A36U U47C G52C | ≤ 0.5
A36U A45C C49G G67A | 0.548
A36C A40U A57C | 0.52
A36G G39A | 0.954
A36G G39C | 0.787
A36G A40U | 0.938
A36G A40C | 0.961
A36U G50U A57U | 0.616
A36U A69G | 0.617
A36U A69C | 0.629

Variant | yeast fitness
A36C U47A G48C U54G A65C G67A | ≤ 0.5
A36U A40U A65C C66U | ≤ 0.5
A36U C49A A69U | 0.565
A36G C46U A69U | 0.841
A36C G41C C61U | ≤ 0.5
A36G U47A A69C | 0.68
A36C U54A C61G | 0.635
A36U C66A | ≤ 0.5
A36U C49A G52A | ≤ 0.5
A36G C66U | 0.949
A36G C66A | 0.683
A36C A42C | 0.727
A36G A45C A69U | 0.806
A36G C61U C66U | 0.543
A36U U54C | 0.559
A36G A57U | 0.859
A36G A57C | 0.645
A36U U53G A69U | ≤ 0.5
A36G A45C | 1.01
A36G A45U | 1.04
A36G A45G | 0.944
A36U G39C C61U | ≤ 0.5
A36G A65U A70C | 0.684
A36U A45U C66U | 0.535

Variant | yeast fitness
A36G G68C A69U | 0.547
A37C C49G | 0.729
A37C A43U A65U | 0.651
A36U U47A | 0.697
A36G A57G C62A | 0.549
A36G C55A C66A | ≤ 0.5
A36C U47A G48C U54G C62U | ≤ 0.5
A36G U53A C62A | ≤ 0.5
A36C G39A | ≤ 0.5
A36G A45U A65U | 0.572
A36C C62U | 0.583
A36G C49U C66G | ≤ 0.5
A37C C49U C55U G63A G67C | ≤ 0.5
A37C G39C A65U | ≤ 0.5
A37C C55G G56A A69C | ≤ 0.5
A37C A42U C49A A65U | 0.609
A37C A40U G52C A69G | ≤ 0.5
A36U C60A A70U | ≤ 0.5
A36G C46U A57C | ≤ 0.5
A36U G51A G58C U59A | ≤ 0.5
A36G A45G A65U G67U | ≤ 0.5
A36U C46G U54C C62A A69C | ≤ 0.5
A36G A42U U53C | ≤ 0.5
A36U A42C | 0.595

Variant | yeast fitness
A36U A70C | 0.799
A36U A70G | 0.607
A36C C49G C61G C62G | ≤ 0.5
A36C U47C | 0.674
A36C G41C | 0.579
A36C C49U C55U C62G G68C | ≤ 0.5
A36U A42U C49U A69C | ≤ 0.5
A37C C49U C60G | ≤ 0.5
A36C G63C | 0.558
A36U A42U C49U | 0.576
A36U C46G C62A A69C | 0.562
A37C A40G G52C U59C A65U C66U | ≤ 0.5
A36G C55A C60U | ≤ 0.5
A36G A69C | 1.05
A36G A69U | 1.02
A36G C60U C61U | 0.625
A36G A43C A45G | 0.906
A37C C46G C62G | 0.654
A36G A43U | 1.01
A36G A43G | 0.975
A36U A40C A45U C62G G63A | ≤ 0.5
A37C C66U | 0.75
A37C C66G | 0.586
A37C C46G G51A G52A | ≤ 0.5

Variant | yeast fitness
A36G A42C G68C | 0.608
A36C C55U G68C A70G | ≤ 0.5
A36U U47G C61A A70U | ≤ 0.5
A36U U59C C62G | ≤ 0.5
A36C G44C G51C | ≤ 0.5
A36G A42C A69U | 0.744
A36C G50C G63C | 0.652
A36C C49A | 0.563
A36C C49U | 0.557
A36C C49G | 0.56
A36U G48A C49A G68A | ≤ 0.5
A36G G41C | 0.955
A36G C46U | 0.952
A36G U64A G67C | ≤ 0.5
A36C G67C | 0.537
A36C G67U | 0.596
A36G U59A A65C A70C | ≤ 0.5
A36U G51A | 0.61
A36U G51C | 0.612
A36G G50C U64C | 1.18
A36U C55U A65C | ≤ 0.5
A36C A42U A43G A70G | ≤ 0.5
A36U U59G A65U | ≤ 0.5
A37C C62U | 0.913

Variant | yeast fitness
A36G A45G C49U | 0.578
A36C A57C C61U A69C | ≤ 0.5
A36G G41C C60G | 0.682
A36U C55G | ≤ 0.5
A36G A37G A45C G51C U59G | ≤ 0.5
A36G G67A | 0.864
A36G G67U | 0.901
A36U C49G A69U | ≤ 0.5
A36G G48C | 0.905
A36U G39A A45G | ≤ 0.5
A36G G48A C49G U59A | ≤ 0.5
A36U A37U C55A G63C | ≤ 0.5
A36G G63C | 0.724
A36G G63A | 0.944
A37C C60A A70G | 0.592
A36U A57G G63C | 0.563
A36G A42U | 0.902
A36G A42C | 0.976
A36G C62A G63C | ≤ 0.5
A36U G39A A42C G50U G63A | 0.535
A36C A65C | 0.601
A36U A37G A40C C66U | 0.636
A36U G56A A69U | ≤ 0.5
